GPR7 antagonist = blocks human GPR7 receptor signaling | P48145 | GPR7-expressing cells, fluorescence antagonist assay | inhibition, % at 4.4 µM | 1.1% of 290,000 active; in the data active = inhibition above about 16%, passing the limit was not always enough;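 note: cells stimulated with the agonist NPW; 0% = agonist with vehicle and 100% = vehicle without agonist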
Target sequence (P48145 whole entry, looked up): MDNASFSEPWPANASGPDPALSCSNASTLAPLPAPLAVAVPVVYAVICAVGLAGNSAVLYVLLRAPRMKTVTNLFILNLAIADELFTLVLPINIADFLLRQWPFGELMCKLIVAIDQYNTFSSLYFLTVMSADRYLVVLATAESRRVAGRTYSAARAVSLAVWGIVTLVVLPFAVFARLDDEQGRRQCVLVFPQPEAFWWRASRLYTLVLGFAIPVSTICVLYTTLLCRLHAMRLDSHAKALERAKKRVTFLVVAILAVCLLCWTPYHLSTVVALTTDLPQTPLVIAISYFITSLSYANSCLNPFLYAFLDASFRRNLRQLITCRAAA
MPTP inh = blocks calcium-induced mitochondrial swelling; 1.4% of 360,000 active; inhibition, % at 10 µM; isolated mouse mitochondria, Ca2+ swelling absorbance, 30 min;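 active = inhibition of 50% or more, scaled per plate between neutral and stimulator controls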;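 note: 0% = DMSO wells given calcium and 100% = 1 mM EGTA wells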
TAAR1 ag = agonists of human TAAR1; Q96RJ0; CHO RD-HGA16 TAAR1, Fluo-8 calcium fluorescence; vehicle wells 0%, saturating PEA agonist 100%; activation, % at 3 µM; 0.99% of 360,000 active;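 active = activation above the mean activation of all test compounds in the run plus 3 SD, cut at about 38% in these data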
Target sequence (Q96RJ0 whole entry, looked up): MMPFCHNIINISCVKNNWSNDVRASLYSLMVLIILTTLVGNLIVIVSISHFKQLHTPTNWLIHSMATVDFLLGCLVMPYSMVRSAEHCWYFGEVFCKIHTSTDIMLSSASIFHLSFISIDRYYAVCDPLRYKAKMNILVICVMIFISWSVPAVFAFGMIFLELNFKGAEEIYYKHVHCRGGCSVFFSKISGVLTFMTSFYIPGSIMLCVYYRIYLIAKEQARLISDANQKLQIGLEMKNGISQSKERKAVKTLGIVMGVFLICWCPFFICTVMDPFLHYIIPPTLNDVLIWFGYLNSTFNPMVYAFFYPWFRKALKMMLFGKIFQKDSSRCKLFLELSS
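Test system: RD-HGA16 (CHO) cells co-expressing Gα16 and hTAAR1; dosing: one-point dosing at 3 µM (nominal); timing: 17-24 h seeding, 75 min 37 °C dye, 30 min RT; signal: kinetic Fluo-8 calcium fluorescence; read-out basis: % activation relative to PEA EC100 response; controls: DMSO and PEA EC100; replicates: n 1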
TAAR1 antag = human TAAR1 antagonism | Q96RJ0 | CHO RD-HGA16 TAAR1, Fluo-8 calcium fluorescence, antagonist | inhibition, % at 3 µM | 1.5% of 360,000 active | AID 624466;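 active = inhibition above a per-plate cutoff, the mean inhibition of test compounds on that plate plus 3 SD, cut at about 49% in these data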;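 note: 0% = DMSO plus EC80 beta-PEA response and 100% = DMSO alone without agonist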
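Assay system: CHO-derived RD-HGA16 cells stably expressing human TAAR1 plus Gα16. Timing: 140 s kinetic read after compound, 140 s after agonist. Technique: kinetic Fluo-8 calcium fluorescence measurement. Measure: % inhibition of agonist calcium response.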
DAGLB inhibitor = blocks human DAGLB lipase activity; Q8NCG7; HEK293T DAGLB membrane lysate, EnzChek fluorogenic substrate; inhibition, % at 5.17 µM; 0.059% of 340,000 active; AID 504411; in the data active = inhibition above about 34%;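 note: 0% = enzyme with vehicle and 100% = wells lacking enzyme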
nonsel antag count = nonselective antagonism, TAAR1 counter-screen | 77% of 2,400 active | AID 651780 | counterscreen cell line, calcium fluorescence, antagonist mode | inhibition, % at 3 µM | shares compounds with TAAR1 antag; in the data active = inhibition above about 22%;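 note: CHO-Ga16 host cells stimulated with ATP at an EC80 level; 0% = agonist EC80 plus vehicle and 100% = vehicle without agonist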
TAAR1 antag conf = human TAAR1 antagonism, confirmed. shares compounds with TAAR1 antag. inhibition, % at 3 µM. TAAR1-expressing cells, fluorescence antagonist read-out. 40% of 2,400 active; in the data active = inhibition above about 49%;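 note: CHO-Ga16 host cells challenged with agonist PEA near its EC80; 0% = agonist at EC80 plus vehicle and 100% = vehicle with no agonist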
Ga16 nonsel ag = counter-screen for TAAR1 antagonists: nonselective Ga16 agonists; 18% of 2,400 active; activation, % at 3 µM; shares compounds with TAAR1 antag; Ga16-expressing cells, calcium fluorescence, agonist counterscreen; in the data active = activation above about 12%;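 note: 0% = vehicle wells and 100% = saturating stimulus response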
TAAR1 ag counter = TAAR1 agonism, antagonist counter-screen. shares compounds with TAAR1 antag. hTAAR1 cell line, fluorescence activation, agonist mode. activation, % at 3 µM. 2% of 2,400 active; in the data active = activation above about 37%;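 note: CHO cells stably expressing TAAR1 with calcium dye readout; 0% = DMSO vehicle and 100% = full agonist response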
* = called active by the depositor; · = no result given. Compounds with a hit are over-represented: about 4% of the library has one in this group of screens.

SMILES	GPR7 antagonist	MPTP inh	TAAR1 ag	TAAR1 antag	DAGLB inhibitor	nonsel antag count	TAAR1 antag conf	Ga16 nonsel ag	TAAR1 ag counter
CC(O)(c1ccccc1)c1nc(-c2ccc(S(C)(=O)=O)cc2)cs1 (centres undefined)	·	-1.4	1.0	16.0	·	·	·	·	·
O=C1NC[C@H](CCCCN2CCN(CC3CCCCC3)C(=O)C2=O)N(Cc2ccccc2)C1=O	·	-0.1	0.0	14.6	·	·	·	·	·
C#CCNC(=O)C[C@H]1C[C@@]2(C(=O)OC)C(=C[C@H](C3CCCC3)O[C@@H]2C)N(CCCCCCCC)C1=O	·	·	-2.0	-23.6	·	·	·	·	·
CCOc1ccc(NC(=O)CCC(=O)N2CCSc3ccccc32)cc1	12.3	-1.6	10.0	61.9*	-4.3	24.7*	34.5	6.5	4.5
COc1ccccc1CN(C(=O)CNC(=O)c1ccco1)C(C(=O)NCC1CCCO1)c1ccccc1 (centres undefined)	-24.6	0.4	16.7	68.4*	1.3	31.6*	47.1	7.8	10.2
COc1ccc(C(=O)NCCCN2CCCC2=O)cc1S(=O)(=O)N1CCOCC1	·	-0.6	-0.4	-4.2	-1.6	·	·	·	·
CCn1c2ccccc2c2cc(NC(=O)CN3CCCC3)ccc21	-4.0	24.5	14.9	9.5	-2.8	·	·	·	·
O=C(Nc1ccnn1C1CCN(C(=O)c2cccnc2)CC1)c1cccc(F)c1	·	-1.1	-0.2	9.6	-1.3	·	·	·	·
COc1ccc(CN(C)C(=O)CNC(=O)c2sc3ccccc3c2Cl)c(OC)c1	·	1.7	-0.4	16.8	-4.2	·	·	·	·
COc1ccc(NC(=O)N(Cc2cc3cc(OC)ccc3[nH]c2=O)CC2CCCO2)cc1 (centres undefined)	0.0	-6.5	13.4	55.9*	4.1	26.7*	41.0	6.9	4.9
COC(=O)/C=C1\OCc2cc(OC)c(OC)cc21	·	1.0	-0.2	-11.2	·	·	·	·	·
CC(C)S(=O)(=O)N1CCCC(c2cc(C(=O)Nc3ccc(F)c(Cl)c3)no2)C1 (centres undefined)	·	-0.3	8.5	26.1	·	·	·	·	·
CCC(=O)c1ccc(OCC(O)CNCc2ccc(F)cc2)cc1 (centres undefined)	0.5	-0.1	8.3	-17.2	1.0	·	·	·	·
CCCc1cc(=O)oc2cc(OCC(=O)NCCc3c[nH]c4ccc(OC)cc34)ccc12	-1.9	4.8	9.2	59.9*	2.9	29.9*	42.4	8.8	4.6
Clc1ccc(-n2nnnc2-c2cnc(-c3ccncc3)nc2-c2cccs2)cc1	-9.2	-0.6	-1.4	-6.6	-2.6	·	·	·	·
O=C1NC[C@H](CCCCN2C[C@H](Cc3ccc(O)cc3)N(CCC3CCCCC3)C(=O)C2=O)N(CC2CCCCC2)C1=O	·	-2.6	2.6	-15.5	·	·	·	·	·
O=C(c1ccco1)N1CCN(C(c2ccccc2Cl)c2nnnn2Cc2ccco2)CC1 (centres undefined)	0.9	-2.3	18.1	62.5*	-2.2	34.9*	55.3*	10.5	8.9
CN(C(=O)COC(=O)/C=C/c1ccc(S(=O)(=O)N2CCc3ccccc32)cc1)C1CCS(=O)(=O)C1 (centres undefined)	-17.2	-2.6	-0.3	101.4*	·	6.6	11.5	3.0	4.4
NC(=O)c1ccsc1NC(=O)COC(=O)Cc1c[nH]c2ccccc12	·	-0.2	17.8	66.4*	-1.0	46.6*	55.8*	16.6*	16.2
CCOc1ccccc1CNC(=O)CCN1C(=O)COc2ccccc21	6.9	-0.8	15.4	-4.2	-2.0	·	·	·	·
CCN1C(=O)c2cccc3c(S(=O)(=O)N(C(=O)c4ccncc4)c4ccc(OC)cc4)ccc1c23	-12.6	-0.5	12.9	66.4*	0.8	31.4*	42.5	6.4	4.2
CCNC(=O)c1ccccc1NC(=O)c1cccc(S(=O)(=O)N2CCC(C)CC2)c1	-6.8	-0.4	11.8	58.7*	-4.0	33.2*	45.5	9.1	4.1
O=C(c1cc(-c2ccccc2Cl)nc2ccccc12)N1CCN(c2ccccc2O)CC1	·	-0.8	13.9	59.3*	1.8	22.2*	36.5	7.2	5.6
CCN(Cc1ccccc1)S(=O)(=O)c1ccc(C(=O)N(CCCN(C)C)c2nc3cc(C)cc(C)c3s2)cc1	·	46.1	27.2	23.6	-7.5	·	·	·	·
CCN1C(=O)c2cccc3c(S(=O)(=O)N(C(=O)c4cccnc4)c4ccc(OC)cc4)ccc1c23	-4.1	0.5	14.4	67.5*	0.1	31.3*	54.4*	7.8	9.0
SMILES	GPR7 antagonist	MPTP inh	TAAR1 ag	TAAR1 antag	DAGLB inhibitor	nonsel antag count	TAAR1 antag conf	Ga16 nonsel ag	TAAR1 ag counter
CCNC(=S)Nc1cccc(S(=O)(=O)Nc2ccccc2OC)c1	-5.4	5.8	3.6	-24.0	0.3	·	·	·	·
CCc1cc2c(nc1CC)CCCN2Cc1ccc(Br)cc1	·	·	-0.5	-2.1	·	·	·	·	·
COC1OC2COC(c3ccccc3)OC2C(OC(C)=O)C1OC(C)=O (centres undefined)	·	-1.2	0.7	-10.4	0.1	·	·	·	·
CC1(C)CC(=O)C(C=NCCc2ccccn2)=C(O)C1	-4.0	-1.0	16.3	-6.9	0.7	·	·	·	·
COC(=O)c1ccccc1NC(=S)N(Cc1ccc2c(c1)OCO2)Cc1cc2cc(OC)ccc2[nH]c1=O	-6.2	0.6	2.8	53.2*	5.9	15.1	27.4	6.4	9.1
CCOc1ccc(C2C(C(=O)OC)=CN(C(C)c3ccccc3)C=C2C(=O)OC)cc1 (centres undefined)	4.3	-0.2	-1.1	4.1	-7.8	·	·	·	·
COc1ccc(-c2cc(C(=O)N3CCN(c4ncccn4)CC3)c3ccccc3n2)c(OC)c1	1.6	0.1	15.8	74.1*	0.8	31.1*	53.6*	8.4	8.9
CCOc1ccccc1N1CCN(C(=O)c2cc(-c3cc(OC)ccc3OC)nc3ccccc23)CC1	-5.2	1.2	3.9	73.4*	-1.4	20.7	42.9	6.2	4.3
Cc1ccc(-c2cc(C(=O)N3CCN(c4ccccc4O)CC3)c3ccccc3n2)cc1	·	1.8	6.7	62.4*	-0.8	35.8*	43.6	6.1	1.7
CC1(C(=O)NS(=O)(=O)Cc2cccc(Cl)c2)CCN1C(=O)CCc1cccs1 (centres undefined)	·	-0.8	0.3	-16.4	·	·	·	·	·
C=CCC12C[C@@]3(O[C@H](c4ccc(C(F)(F)F)cc4)N=C3C[C@H](c3ccc(OC)cc3)[C@H]1C)N(Cc1ccc3c(c1)OCO3)C2=O	·	·	6.9	-58.2	·	·	·	·	·
O=C(N/N=C/c1cn(-c2ccccc2)nc1-c1ccc(F)cc1)c1ccc2c(c1)OCO2	-0.5	6.4	8.4	22.0	-1.8	·	·	·	·
O=C(NCc1ccc(F)cc1)C(c1ccccc1)N(C(=O)c1csnn1)c1ccccc1 (centres undefined)	2.7	-1.3	20.9	59.4*	-1.9	29.3*	58.8*	18.8*	21.9

Compound activity as filed in PubChem.
